In ChEMBL document CHEMBL2016516, “Design, synthesis and biological evaluation of novel chalcone derivatives as antitubulin agents” (Bioorg Med Chem, 2012):
Values after ≈ are worked out from the molar mass of the structure shown.

Experiments:
[1] = Inhibition of bovine tubulin polymerization after 20 mins by spectrophotometry; design: species or system Bos taurus
Method in brief: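 Tubulin was purified from bovine brain. Varying compound concentrations were preincubated with 10 µM tubulin in glutamate buffer at 30 °C, then cooled to 0 °C. GTP was added and the mixtures were moved to 0 °C cuvettes. They were then warmed to 30 °C in a recording spectrophotometer, with assembly followed turbidimetrically.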

A549 = test: Antiproliferative activity against human A549 cells after 48 hrs by MTT assay; assay type: functional, cell-based; details: A549, 48 h
Method in brief: (§1)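 Cells grown to log phase in RPMI 1640 with 10% FBS, diluted to 2 × 10⁴ cells/mL and seeded, then incubated 24 h at 37 °C, 5% CO₂ before treatment. Samples at pre-set concentrations were added in six wells, with colchicine and CA-4 as references. After 48 h, MTT in PBS was added for 4 h, followed by extraction solution (10% SDS).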

MCF7 [2] = test: Antiproliferative activity against human MCF7 cells after 48 hrs by MTT assay; assay type: functional, cell-based; details: MCF7, 48 h; method in brief: as §1
MCF7 [3] = test: Cell cycle arrest in human MCF7 cells assessed as accumulation in S phase at 5 ug/ml after 24 hrs by flow cytometry (reference value: 8.06%); assay type: functional
MCF7 [4] = test: Cell cycle arrest in human MCF7 cells assessed as accumulation in G0/G1 phase at 5 ug/ml after 24 hrs by flow cytometry (reference value: 47.79%); assay type: functional
MCF7 [5] = test: Cell cycle arrest in human MCF7 cells assessed as accumulation in G2/M phase at 5 ug/ml after 24 hrs by flow cytometry (reference value: 12.99%); assay type: functional

| IC50 [1] [µg/mL] | IC50 (A549) [µg/mL] | IC50 (MCF7 [2]) [µg/mL] | SMILES | Activity (MCF7 [3]) [%] | Activity (MCF7 [4]) [%] | Activity (MCF7 [5]) [%] |
| --- | --- | --- | --- | --- | --- | --- |
| 1.42 (≈ 2.8 µM) | 0.95 (≈ 1.87 µM) | 0.03 (≈ 0.0592 µM) | Cc1ccc(C(=O)/C=C/c2cc(Cl)ccc2Oc2c([N+](=O)[O-])cc(C(F)(F)F)cc2[N+](=O)[O-])cc1 | 1.55 | 2.36 | 67.93 |
| 4.83 (≈ 9.24 µM) | 11.5 (≈ 22 µM) | 1.83 (≈ 3.5 µM) | COc1ccc(C(=O)/C=C/c2cc(Cl)ccc2Oc2c([N+](=O)[O-])cc(C(F)(F)F)cc2[N+](=O)[O-])cc1 |  |  |  |
| 12.31 (≈ 22.2 µM) | 26.3 (≈ 47.4 µM) | 6.01 (≈ 10.8 µM) | O=C(/C=C/c1cc(Br)ccc1Oc1c([N+](=O)[O-])cc(C(F)(F)F)cc1[N+](=O)[O-])c1ccc(F)cc1 |  |  |  |
| 11.66 (≈ 22.8 µM) | 23.8 (≈ 46.6 µM) | 5.17 (≈ 10.1 µM) | O=C(/C=C/c1cc(Cl)ccc1Oc1c([N+](=O)[O-])cc(C(F)(F)F)cc1[N+](=O)[O-])c1ccc(F)cc1 |  |  |  |
| 6.34 (≈ 11.3 µM) | 17.2 (≈ 30.7 µM) | 4.54 (≈ 8.08 µM) | O=C(/C=C/c1cc(Cl)cc(Cl)c1Oc1c([N+](=O)[O-])cc(C(F)(F)F)cc1[N+](=O)[O-])c1ccc(Cl)cc1 |  |  |  |
| 7.14 (≈ 12.5 µM) | 16.5 (≈ 28.9 µM) | 4.74 (≈ 8.29 µM) | O=C(/C=C/c1cc(Br)ccc1Oc1c([N+](=O)[O-])cc(C(F)(F)F)cc1[N+](=O)[O-])c1ccc(Cl)cc1 |  |  |  |
| 4.68 (≈ 8.88 µM) | 11.7 (≈ 22.2 µM) | 3.21 (≈ 6.09 µM) | O=C(/C=C/c1cc(Cl)ccc1Oc1c([N+](=O)[O-])cc(C(F)(F)F)cc1[N+](=O)[O-])c1ccc(Cl)cc1 |  |  |  |
| 6.25 (≈ 10.1 µM) | 13.7 (≈ 22.3 µM) | 2.17 (≈ 3.52 µM) | O=C(/C=C/c1cc(Br)ccc1Oc1c([N+](=O)[O-])cc(C(F)(F)F)cc1[N+](=O)[O-])c1ccc(Br)cc1 |  |  |  |
| 4.62 (≈ 8.08 µM) | 10.9 (≈ 19 µM) | 1.41 (≈ 2.47 µM) | O=C(/C=C/c1cc(Cl)ccc1Oc1c([N+](=O)[O-])cc(C(F)(F)F)cc1[N+](=O)[O-])c1ccc(Br)cc1 |  |  |  |

Second part, the molecule before the results:

| SMILES | IC50 [1] [µg/mL] | IC50 (A549) [µg/mL] | IC50 (MCF7 [2]) [µg/mL] | Activity (MCF7 [3]) [%] | Activity (MCF7 [4]) [%] | Activity (MCF7 [5]) [%] |
| --- | --- | --- | --- | --- | --- | --- |
| Cc1ccc(C(=O)/C=C/c2cc(Br)cc(Br)c2Oc2c([N+](=O)[O-])cc(C(F)(F)F)cc2[N+](=O)[O-])cc1 | 5.68 (≈ 9.01 µM) | 10.1 (≈ 16.1 µM) | 1.44 (≈ 2.29 µM) |  |  |  |
| Cc1ccc(C(=O)/C=C/c2cc(Cl)cc(Cl)c2Oc2c([N+](=O)[O-])cc(C(F)(F)F)cc2[N+](=O)[O-])cc1 | 4.87 (≈ 9 µM) | 10 (≈ 18.6 µM) | 0.7 (≈ 1.29 µM) |  |  |  |
| Cc1ccc(C(=O)/C=C/c2cc(Br)ccc2Oc2c([N+](=O)[O-])cc(C(F)(F)F)cc2[N+](=O)[O-])cc1 | 6.41 (≈ 11.6 µM) | 6.85 (≈ 12.4 µM) | 0.55 (≈ 0.998 µM) |  |  |  |
| COc1ccc(C(=O)/C=C/c2cc(Br)cc(Br)c2Oc2c([N+](=O)[O-])cc(C(F)(F)F)cc2[N+](=O)[O-])cc1 | 6.02 (≈ 9.32 µM) | 13.2 (≈ 20.4 µM) | 3.53 (≈ 5.46 µM) |  |  |  |
| COc1ccc(C(=O)/C=C/c2cc(Cl)cc(Cl)c2Oc2c([N+](=O)[O-])cc(C(F)(F)F)cc2[N+](=O)[O-])cc1 | 6.56 (≈ 11.8 µM) | 12.5 (≈ 22.5 µM) | 2.69 (≈ 4.83 µM) |  |  |  |
| COc1ccc(C(=O)/C=C/c2cc(Br)ccc2Oc2c([N+](=O)[O-])cc(C(F)(F)F)cc2[N+](=O)[O-])cc1 | 4.08 (≈ 7.19 µM) | 12.6 (≈ 22.3 µM) | 2.32 (≈ 4.09 µM) |  |  |  |
| O=C(/C=C/c1cc(Br)cc(Br)c1Oc1c([N+](=O)[O-])cc(C(F)(F)F)cc1[N+](=O)[O-])c1ccc(F)cc1 | 15.31 (≈ 24.1 µM) | 120 (≈ 190 µM) | 8.06 (≈ 12.7 µM) |  |  |  |
| O=C(/C=C/c1cc(Cl)cc(Cl)c1Oc1c([N+](=O)[O-])cc(C(F)(F)F)cc1[N+](=O)[O-])c1ccc(F)cc1 | 9.62 (≈ 17.6 µM) | 29.3 (≈ 53.8 µM) | 5.02 (≈ 9.21 µM) |  |  |  |
| O=C(/C=C/c1cc(Br)cc(Br)c1Oc1c([N+](=O)[O-])cc(C(F)(F)F)cc1[N+](=O)[O-])c1ccc(Cl)cc1 | 12.6 (≈ 19.4 µM) | 19.4 (≈ 29.9 µM) | 6.76 (≈ 10.4 µM) |  |  |  |
| O=C(/C=C/c1cc(Br)cc(Br)c1Oc1c([N+](=O)[O-])cc(C(F)(F)F)cc1[N+](=O)[O-])c1ccc(Br)cc1 | 10.01 (≈ 14.4 µM) | 16.8 (≈ 24.2 µM) | 2.87 (≈ 4.13 µM) |  |  |  |
| O=C(/C=C/c1cc(Cl)cc(Cl)c1Oc1c([N+](=O)[O-])cc(C(F)(F)F)cc1[N+](=O)[O-])c1ccc(Br)cc1 | 9.46 (≈ 15.6 µM) | 14.5 (≈ 23.9 µM) | 2.6 (≈ 4.29 µM) |  |  |  |
| COc1cc2c(c(OC)c1OC)-c1ccc(OC)c(=O)cc1[C@@H](NC(C)=O)CC2 [COLCHICINE] | 1.7 (≈ 4.26 µM) | 0.74 (≈ 1.85 µM) | 0.51 (≈ 1.28 µM) | 1.34 | 1.96 | 78.1 |
| COc1ccc(/C=C\c2cc(OC)c(OC)c(OC)c2)cc1O [COMBRETASTATIN A4] | 0.81 (≈ 2.56 µM) | 0.53 (≈ 1.68 µM) | 0.43 (≈ 1.36 µM) |  |  |  |
